Active and inactive are the calls of the source. No cut-off for these calls is given here.
Legend:
[1] = target: Cytochrome P450 2C9 (Homo sapiens, UniProt P11712); assay: Induction of CYP2C9 (unknown origin) at 10 uM; assay type: ADME
[2] = Drug metabolism in human microsomes assessed as drug turnover at 20 uM measured after 30 mins by LCMS analysis; assay type: ADME, Microsome; conditions: read-out: Drug metabolism
Summary of the method: (§1)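 High-throughput microsomal stability: compound at 20 uM incubated with mouse, rat, dog or human liver microsomes at 37 °C; percent parent remaining measured after 30 min and reported as % turnover.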

[3] = target: CYP3A4 (Homo sapiens, UniProt P08684); assay: Inhibition of CYP3A4 (unknown origin) at 10 uM relative to control; assay type: ADME
[4] = target: CYP2C9 (Homo sapiens, UniProt P11712); assay: Inhibition of CYP2C9 (unknown origin) at 10 uM relative to control; assay type: ADME
[5] = target: T1, Probable G-protein coupled receptor 142 (Homo sapiens, UniProt Q7Z601); assay: Agonist activity at human GPR142 receptor expressed in HEK293 cells assessed as accumulation of inositol phosphate incubated for 1 hr followed by IP1-d2 addition by HTRF assay; assay type: functional, cell-based
T1 sequence (Q7Z601 whole entry): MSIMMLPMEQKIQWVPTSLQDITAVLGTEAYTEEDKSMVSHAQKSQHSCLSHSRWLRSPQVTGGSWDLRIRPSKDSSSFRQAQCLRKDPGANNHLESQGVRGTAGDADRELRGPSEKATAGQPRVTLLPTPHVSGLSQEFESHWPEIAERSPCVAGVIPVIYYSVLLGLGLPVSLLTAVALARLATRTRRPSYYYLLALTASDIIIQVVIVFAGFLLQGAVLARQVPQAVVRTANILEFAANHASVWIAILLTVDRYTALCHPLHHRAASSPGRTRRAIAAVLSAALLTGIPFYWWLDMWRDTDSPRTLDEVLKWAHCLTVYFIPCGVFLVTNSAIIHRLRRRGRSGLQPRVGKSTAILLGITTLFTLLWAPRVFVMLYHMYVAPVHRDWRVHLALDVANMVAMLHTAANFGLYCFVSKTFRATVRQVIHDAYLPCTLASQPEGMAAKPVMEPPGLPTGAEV
Summary of the method: (§2)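 HEK293 cells stably expressing human GPR142 (DMEM, 10% FBS, 800 ug/mL G418, 37 °C, 5% CO2), seeded 5000 cells/well and left 18 h to attach. Compounds added at 30 uM to 1 nM, 1 h incubation in HBSS (+Ca, +Mg), 0.1% BSA, 50 mM LiCl, 20 mM HEPES pH 7.2. IP-1 HTRF read-out: IP1-d2 then cryptate, 1 h at 25 °C, 665/620 nm ratio converted via IP-1 standard curve; EC50 by 4-parameter logistic fit.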

[6] = Fractional renal clearance in dog at 1 mg/kg, iv or 5 mg/kg, po; assay type: ADME, organism-based, Canis lupus familiaris; conditions: in vivo
[7] = Oral bioavailability in rat at 10 mg/kg; assay type: ADME, organism-based; conditions: in vivo
[8] = Oral bioavailability in dog at 5 mg/kg; assay type: ADME, organism-based, Canis lupus familiaris; conditions: in vivo
[9] = Drug metabolism in rat microsomes assessed as drug turnover at 20 uM measured after 30 mins by LCMS analysis; assay type: ADME, Microsome; conditions: read-out: Drug metabolism; summary of the method: as §1
[10] = Toxicity in dog assessed as NOAEL administered as repeated dose for 1 month; set-up: species or system Canis lupus familiaris; conditions: in vivo
[11] = target: Cytochrome P450 3A4 (Homo sapiens, UniProt P08684); assay: Induction of CYP3A4 (unknown origin) at 10 uM; assay type: ADME
[12] = Solubility of compound at pH 2 to 7.5; assay type: physicochemical; conditions: buffer
[13] = Permeability of compound; assay type: ADME; conditions: not told
[14] = target: Cytochrome P450 2D6 (Homo sapiens, UniProt P10635); assay: Induction of CYP2D6 (unknown origin) at 10 uM; assay type: ADME
[15] = Clearance in dog at 1 mg/kg, iv or 5 mg/kg, po; assay type: ADME, organism-based, Canis lupus familiaris; conditions: in vivo
[16] = Dissociation constant, pKa of compound; assay type: physicochemical
[17] = Drug metabolism in dog microsomes assessed as drug turnover at 20 uM measured after 30 mins by LCMS analysis; assay type: ADME, Canis lupus familiaris, Microsome; conditions: read-out: Drug metabolism; summary of the method: as §1
[18] = Toxicity in rat assessed as NOAEL administered as repeated dose for 1 month; conditions: in vivo
[19] = Drug metabolism in mouse microsomes assessed as drug turnover at 20 uM measured after 30 mins by LCMS analysis; assay type: ADME, Microsome; conditions: read-out: Drug metabolism; summary of the method: as §1
[20] = Volume of distribution at steady state in dog at 1 mg/kg, iv or 5 mg/kg, po; assay type: ADME, organism-based, Canis lupus familiaris; conditions: in vivo, read-out: Vdss
[21] = target: CYP2D6 (Homo sapiens, UniProt P10635); assay: Inhibition of CYP2D6 (unknown origin) at 10 uM relative to control; assay type: ADME
[22] = Volume of distribution at steady state in rat at 1 mg/kg, iv or 10 mg/kg, po; assay type: ADME, organism-based; conditions: in vivo, read-out: Vdss
[23] = Clearance in rat at 1 mg/kg, iv or 10 mg/kg, po; assay type: ADME, organism-based; conditions: in vivo
[24] = Hypoglycemic activity in mouse pancreatic islets assessed as increase in glucose-dependent insulin secretion at 10 uM relative to control; assay type: functional, Pancreatic islet
Summary of the method: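 Isolated mouse pancreatic islets; glucose-dependent insulin secretion measured at 2.8 mM and 11.1 mM glucose with compound at 10 uM.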

[25] = system: Mus musculus; assay: Hypoglycemic activity in lean C57BL/6J mouse assessed as reduction in glucose level at 0.3 mg/kg, po administered 30 mins prior to glucose challenge measured for 60 mins by IPGTT; assay type: functional
Summary of the method: (§3)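 IPGTT in male C57BL/6 mice, lean or diet-induced obese; compound given orally 30 min before intraperitoneal glucose load; blood glucose followed over time. Mean ± SEM, n=5 per group, compared with vehicle (p<0.05, 0.01, 0.001).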

[26] = system: Mus musculus; assay: Hypoglycemic activity in lean C57BL/6J mouse assessed as reduction in glucose level at 0.1 mg/kg, po administered 30 mins prior to glucose challenge measured for 60 mins by IPGTT; assay type: functional; summary of the method: as §3
[27] = system: Mus musculus; assay: Hypoglycemic activity in diet-induced obese C57BL/6J mouse assessed as reduction in glucose level at 15 mg/kg, po co-administered with 5 mg/kg DPP-4 inhibitor, sitagliptin 30 mins prior to glucose challenge measured after 120 mins by IPGTT; assay type: functional, organism-based; summary of the method: as §3
[28] = system: Mus musculus; assay: Hypoglycemic activity in diet-induced obese C57BL/6J mouse assessed as reduction in glucose level at 15 mg/kg, po administered 30 mins prior to glucose challenge measured for 120 mins by IPGTT; assay type: functional, organism-based; summary of the method: as §3
[29] = system: Mus musculus; assay: Hypoglycemic activity in lean C57BL/6J mouse assessed as reduction in glucose level at 0.01 mg/kg, po administered 30 mins prior to glucose challenge measured for 60 mins by IPGTT; assay type: functional; summary of the method: as §3
[30] = system: Mus musculus; assay: Hypoglycemic activity in diet-induced obese C57BL/6J mouse assessed as increase in plasma insulin secretion at 10 mg/kg, po administered 30 mins prior to glucose challenge measured after 15 mins by IPGTT; assay type: functional, organism-based; conditions: 15 mg/kg, in the assay text read “15 mg/kg” for “10 mg/kg”
Summary of the method: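 IPGTT in male diet-induced obese mice; compound given orally 30 min before intraperitoneal glucose; plasma insulin measured. Mean ± SEM, n=5 per group, versus vehicle.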

[31] = system: Mus musculus; assay: Hypoglycemic activity in lean C57BL/6J mouse assessed as reduction in glucose level at 0.03 mg/kg, po administered 30 mins prior to glucose challenge measured for 60 mins by IPGTT; assay type: functional; summary of the method: as §3
[32] = target: T2, Probable G-protein coupled receptor 142 (Homo sapiens) (UniProt Q7Z601); assay: Agonist activity at human GPR142 receptor expressed in HEK293 cells assessed as accumulation of inositol phosphate at 30 uM to 1 nM incubated for 1 hr followed by IP1-d2 addition by HTRF assay relative to control; assay type: functional, cell-based; summary of the method: as §2
T2 sequence (whole entry): T1 sequence (Q7Z601 whole entry)

[33] = system: Mus musculus; assay: Hypoglycemic activity in lean C57BL/6J mouse assessed as reduction in glucose level at 10 mg/kg, po administered 30 mins prior to glucose challenge measured for 60 mins by IPGTT; assay type: functional; summary of the method: as §3
[34] = system: Mus musculus; assay: Hypoglycemic activity in diet-induced obese C57BL/6J mouse assessed as increase in insulin secretion at 15 mg/kg, po co-administered with 5 mg/kg DPP-4 inhibitor, sitagliptin 30 mins prior to glucose challenge measured after 15 mins by IPGTT; assay type: functional, organism-based
[35] = system: Mus musculus; assay: Hypoglycemic activity in lean C57BL/6J mouse assessed as reduction in glucose level at 1 mg/kg, po administered 30 mins prior to glucose challenge measured for 60 mins by IPGTT; assay type: functional; summary of the method: as §3
[36] = system: Mus musculus; assay: Hypoglycemic activity in po dosed lean C57BL/6J mouse assessed as reduction in glucose level administered 30 mins prior to glucose challenge measured for 60 mins by IPGTT; assay type: functional, organism-based; summary of the method: as §3

CYP2C9, sequence (P11712 whole entry): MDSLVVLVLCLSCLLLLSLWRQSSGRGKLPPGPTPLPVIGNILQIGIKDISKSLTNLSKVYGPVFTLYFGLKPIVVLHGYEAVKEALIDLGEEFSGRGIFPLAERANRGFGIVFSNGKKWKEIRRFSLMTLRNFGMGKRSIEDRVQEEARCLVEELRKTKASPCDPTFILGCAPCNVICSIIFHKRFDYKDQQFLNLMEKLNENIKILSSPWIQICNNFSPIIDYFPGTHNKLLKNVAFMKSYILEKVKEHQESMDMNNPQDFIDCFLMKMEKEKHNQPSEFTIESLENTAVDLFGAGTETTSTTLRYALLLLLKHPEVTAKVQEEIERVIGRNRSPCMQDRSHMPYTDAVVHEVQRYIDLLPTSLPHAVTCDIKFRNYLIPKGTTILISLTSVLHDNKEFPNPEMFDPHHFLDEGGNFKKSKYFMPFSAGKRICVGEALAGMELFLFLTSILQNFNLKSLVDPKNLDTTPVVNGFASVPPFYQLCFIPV
CYP3A4, sequence (P08684 whole entry): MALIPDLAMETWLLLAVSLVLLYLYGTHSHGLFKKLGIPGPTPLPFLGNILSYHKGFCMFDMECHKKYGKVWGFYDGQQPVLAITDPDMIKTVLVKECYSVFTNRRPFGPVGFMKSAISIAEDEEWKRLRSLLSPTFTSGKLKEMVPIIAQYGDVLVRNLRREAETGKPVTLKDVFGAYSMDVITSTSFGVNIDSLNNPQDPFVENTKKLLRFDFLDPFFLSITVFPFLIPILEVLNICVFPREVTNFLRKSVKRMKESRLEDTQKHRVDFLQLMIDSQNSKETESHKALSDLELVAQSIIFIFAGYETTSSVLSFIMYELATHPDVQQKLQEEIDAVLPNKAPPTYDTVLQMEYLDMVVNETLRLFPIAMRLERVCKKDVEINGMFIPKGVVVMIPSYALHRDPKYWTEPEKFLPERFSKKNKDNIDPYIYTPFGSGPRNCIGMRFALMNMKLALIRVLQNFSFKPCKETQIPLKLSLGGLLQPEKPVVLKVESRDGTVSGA
CYP2D6, sequence (P10635 whole entry): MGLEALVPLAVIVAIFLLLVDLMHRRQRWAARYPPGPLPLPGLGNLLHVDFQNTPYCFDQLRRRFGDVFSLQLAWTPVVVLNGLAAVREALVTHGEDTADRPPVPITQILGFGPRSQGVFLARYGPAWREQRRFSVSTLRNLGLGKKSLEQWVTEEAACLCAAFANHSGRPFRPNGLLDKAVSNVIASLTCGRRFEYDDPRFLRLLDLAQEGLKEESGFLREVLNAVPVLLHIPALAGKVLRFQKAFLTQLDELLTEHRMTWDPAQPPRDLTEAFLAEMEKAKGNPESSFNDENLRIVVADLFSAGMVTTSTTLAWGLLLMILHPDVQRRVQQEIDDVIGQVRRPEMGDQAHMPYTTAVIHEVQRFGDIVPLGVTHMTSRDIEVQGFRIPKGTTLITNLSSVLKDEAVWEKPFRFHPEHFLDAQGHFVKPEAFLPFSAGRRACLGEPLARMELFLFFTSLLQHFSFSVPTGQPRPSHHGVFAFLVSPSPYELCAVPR
Cytochrome P450 2C9, sequence (P11712 whole entry): as the sequence (P11712 whole entry) above
Cytochrome P450 3A4, sequence (P08684 whole entry): as the sequence (P08684 whole entry) above
Cytochrome P450 2D6, sequence (P10635 whole entry): as the sequence (P10635 whole entry) above

metabolised at 0.5 h, 20 µM [2] [%] | inhibition at 10 µM [3] [%] | inhibition at 10 µM [4] [%] | EC50 [5] [µM] | CL [6] [%] | bioavailability [7] [%] | bioavailability [8] [%] | metabolised at 0.5 h, 20 µM [9] [%] | clearance [15] [L/h/kg] | pKa [16] | metabolised at 0.5 h, 20 µM [17] [%] | metabolised at 0.5 h, 20 µM [19] [%] | Vd [20] [L/kg] | inhibition at 10 µM [21] [%] | Vd [22] [L/kg] | clearance [23] [L/h/kg] | Emax [32] [%] | Structure (SMILES) | further results
14 | 22 | 11 | 0.043 | < 5 | 63 | 78 | 14 | 0.504 | 5.9 | 13 | 22 | 1.3 | 16 | 1.1 | 1.33 |  | Cc1ncn(C)c1-c1nnc([C@@H]2C[C@H](N(C)C(=O)c3cccc(C(F)(F)F)c3)CCO2)[nH]1 | Activity [1]: Not Active; NOAEL at 1 month [10]: 180 mg/kg; Activity [11]: Not Active; solubility [12]: > 2 mg/mL; Papp [13]: 135 nm/s; Activity [14]: Not Active; NOAEL at 1 month [18]: 200 mg/kg
32 | 6.1 | 14 | 0.03 | 20 | 28 | 66 | 41 | 1.06 | 6.9 | 28 | 89 | 1.2 | 0 | 1.3 | 2.98 | 104 | Cc1ncn(C)c1NC(=O)[C@H]1CCC[C@@H](N(C)C(=O)c2cccc(C(F)(F)F)c2)C1 | fold change (FC) [24]: 1.4; inhibition in vivo at 0.3 mg/kg [25]: 27%; inhibition in vivo at 0.1 mg/kg [26]: 12%; Activity [27]: Active; Activity [28]: Active; inhibition in vivo at 0.01 mg/kg [29]: 9%; Activity [30]: Active; inhibition in vivo at 0.03 mg/kg [31]: 11%; inhibition in vivo at 10 mg/kg [33]: 47%; Activity [34]: Active; inhibition in vivo at 1 mg/kg [35]: 34%; Activity [36]: Dose-dependent effect
26 | 3.3 | 0 | 0.014 |  | 29 | 86 | 55 | 0.528 |  | 33 | 39 | 0.9 | 0 | 1 | 2.41 | 111 | Cc1ncn(C)c1-c1nnc([C@H]2CCC[C@@H](N(C)C(=O)c3cccc(Cl)c3)C2)[nH]1 | 
